Results taken from article PMC3696402 (Neuropharmacology, 2013).

Tests used:
histamine H1 GPCRs = conditions: previous studies; ref Bucholtz et al., 2009; cited from earlier work
5HT2A receptors [1] = target: T1, 5HT2A receptors (Homo sapiens, UniProt P28223); experiment: PLC activation and [3H]-IP formation in HEK cells; format: cell-based; conditions: for 5HT2A Function (activation of PLC/IP formation): at 10 μM
C57Bl/6J male mice [2] = experiment: DOI-elicited head-twitch response; format: in vivo; conditions: for DOI-elicited HTR (responses) after pretreatment: 30 mg/kg i.p. pretreatment before 1 mg/kg (−)-DOI; for DOI-elicited HTRs after oral administration: 30 mg/kg oral (gavage) 20 min before (−)-DOI 1.0 mg/kg; for ED50 value (±95% CL), 50% attenuation of the DOI-elicited response: i.p. pretreatment before 1 mg/kg (−)-DOI; for Number of head-twitches: 10-min session
In short: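 Male C57Bl/6J mice (Jackson, pair-housed, ~8 weeks old on arrival, ≥1 week acclimation), tested mid-light phase after 30 min room habituation. Test compound or saline (sterile saline, 0.01 ml/g) given i.p. 10 min, or orally by gavage 20 min, before (−)-DOI (0.1–1.0 mg/kg) or saline. Ten min after DOI, head twitches counted over 10 min by a blind observer. ED50 reported with 95% CL.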

5HT2B receptors [3] = target: T2, 5HT2B receptors (Homo sapiens, UniProt P41595); experiment: PLC activation and [3H]-IP formation in HEK cells; format: cell-based; conditions: at 10 μM
C57Bl/6J male mice [4] = experiment: Locomotor activity; format: in vivo
[5] = target: adenosine, adrenergic, benzodiazepine, cholinergic, dopamine, GABAA, histamine H2, H3, H4, NMDA/PCP, opiate, and serotonin 5-HT1A, 5-HT1B, receptors; experiment: Preliminary off-target binding studies; conditions: read-out: Ki (off-target receptors), comparatively low (Ki > 0.5 μM) or very low (Ki > 1 μM) affinity, initial results, PDSP 2012
5HT2A receptors [6] = target: T1, 5HT2A receptors; experiment: Radioreceptor competition binding, [3H]-ketanserin, HEK membranes; conditions: read-out: 5HT2A Ki ± SEM; [3H]-ketanserin 2.0 nM, 1.0 h at 37°C
In short: (§1)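 HEK-293 cells transiently transfected (Lipofectamine 2000, 24–48 h) with human receptor cDNA (5HT2C: unedited INI isoform). Membranes in 50 mM Tris, 10 mM MgCl2, 0.1 mM EDTA; 3–5 μg protein per well. Nonspecific binding defined with 10 μM mianserin. Separated by GF/B filtration with five 50 mM Tris-HCl washes, then scintillation counting. Triplicates, at least 3 experiments; IC50 converted to Ki by Cheng–Prusoff.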

C57Bl/6J male mice [7] = experiment: Palatable meal eating; format: in vivo; conditions: for Eating (pellets consumed) as % of baseline levels: 24 mg/kg i.p. 15 min before 30-min access to Crunchies; for ED50 value (±95% CL), 50% attenuation of consumption: i.p. 15 min before 30-min access to Crunchies
In short: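 Singly housed male C57Bl/6J mice (Harlan) with chow and water ad lib. In home cages, 10 sweet pellets (~190 mg, 3.5 kcal/g) were offered five days/week, with access tapered to 30 min/day. After ~2 weeks of stable intake, test compound was given i.p. (2 ml/kg, sterile saline) 15 min before access. Pellets eaten were counted. ED50 reported with 95% CL.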

5HT2C receptors [8] = target: T3, 5HT2C receptors (Homo sapiens, UniProt P28335); experiment: Radioreceptor competition binding, [3H]-mesulergine, HEK membranes; conditions: read-out: 5HT2C Ki ± SEM; [3H]-mesulergine 1.4 nM, 1.0 h at 37°C
T3 sequence (P28335 33-458): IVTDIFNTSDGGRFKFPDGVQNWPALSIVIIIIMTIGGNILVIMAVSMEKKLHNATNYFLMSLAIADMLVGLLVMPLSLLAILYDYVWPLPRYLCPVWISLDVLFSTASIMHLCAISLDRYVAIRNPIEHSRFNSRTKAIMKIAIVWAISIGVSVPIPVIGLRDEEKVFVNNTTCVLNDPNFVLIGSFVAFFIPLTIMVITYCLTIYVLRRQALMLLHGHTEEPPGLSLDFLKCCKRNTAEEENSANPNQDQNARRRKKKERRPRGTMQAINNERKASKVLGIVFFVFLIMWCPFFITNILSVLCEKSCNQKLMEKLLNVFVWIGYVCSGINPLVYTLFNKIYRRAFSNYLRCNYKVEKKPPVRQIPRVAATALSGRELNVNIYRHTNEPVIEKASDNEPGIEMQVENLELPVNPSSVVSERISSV
In short: as §1

5HT2B receptors [9] = target: T2, 5HT2B receptors; experiment: Radioreceptor competition binding, [3H]-mesulergine, HEK membranes; conditions: read-out: 5HT2B Ki ± SEM; [3H]-mesulergine 1.95 nM, 1.0 h at 37°C
In short: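 Membranes came from HEK-293 cells transfected with 24 μg human 5HT2B cDNA (Lipofectamine 2000, 24–48 h) and collected in 50 mM Tris, 10 mM MgCl2, 0.1 mM EDTA. […] Nonspecific binding: 10 μM mianserin. Filtered on GF/B, washed five times with Tris-HCl, scintillation counted. Triplicates, ≥3 experiments.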

5HT2C receptors [10] = target: T3, 5HT2C receptors; experiment: PLC activation and [3H]-IP formation in HEK cells; format: cell-based; conditions: for EC50: read-out: 5HT2C EC50±SEM, [3H]-IP formation, 30 min incubation
[11] = 3 mg/kg i.p. with DOI (1 mg/kg)
[12] = 10 mg/kg i.p. with DOI (1 mg/kg)
[13] = 10 mg/kg i.p. with saline (no DOI)
[14] = 30 mg/kg i.p. with DOI (1 mg/kg)
[15] = 30 mg/kg i.p. with saline (no DOI)
[16] = 30 mg/kg oral pretreatment before 1.0 mg/kg DOI

T1 sequence (P28223 whole entry): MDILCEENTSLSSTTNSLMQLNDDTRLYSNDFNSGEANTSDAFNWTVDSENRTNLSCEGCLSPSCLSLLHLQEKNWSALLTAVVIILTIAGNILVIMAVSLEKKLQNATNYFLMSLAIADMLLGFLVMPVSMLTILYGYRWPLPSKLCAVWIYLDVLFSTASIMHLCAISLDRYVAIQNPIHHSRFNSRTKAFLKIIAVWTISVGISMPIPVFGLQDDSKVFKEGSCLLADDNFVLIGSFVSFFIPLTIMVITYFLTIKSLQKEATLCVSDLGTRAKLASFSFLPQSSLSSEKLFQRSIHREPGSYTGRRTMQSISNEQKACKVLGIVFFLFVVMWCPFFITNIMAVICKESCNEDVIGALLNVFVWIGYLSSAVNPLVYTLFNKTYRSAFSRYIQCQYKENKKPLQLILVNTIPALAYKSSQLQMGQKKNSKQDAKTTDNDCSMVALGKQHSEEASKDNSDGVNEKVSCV
T2 sequence (P41595 whole entry): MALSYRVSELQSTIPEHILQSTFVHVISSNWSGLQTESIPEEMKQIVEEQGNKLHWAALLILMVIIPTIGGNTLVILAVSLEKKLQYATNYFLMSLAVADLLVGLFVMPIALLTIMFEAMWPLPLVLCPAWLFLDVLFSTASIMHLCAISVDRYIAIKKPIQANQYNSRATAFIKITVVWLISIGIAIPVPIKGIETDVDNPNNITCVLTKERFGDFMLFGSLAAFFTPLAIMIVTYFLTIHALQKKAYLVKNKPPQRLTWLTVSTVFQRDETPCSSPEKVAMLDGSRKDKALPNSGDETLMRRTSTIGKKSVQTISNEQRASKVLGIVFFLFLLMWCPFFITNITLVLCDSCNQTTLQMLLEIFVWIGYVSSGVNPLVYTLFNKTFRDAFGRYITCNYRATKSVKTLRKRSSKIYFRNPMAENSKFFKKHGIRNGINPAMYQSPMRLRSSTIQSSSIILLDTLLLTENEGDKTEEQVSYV

| SMILES | Affinity at histamine H1 GPCRs (histamine H1 GPCRs) | 5HT2A Function (activation of PLC/IP formation) (5HT2A receptors [1]) | DOI-elicited HTR (responses) after pretreatment (C57Bl/6J male mice [2]) | DOI-elicited HTRs after oral administration (C57Bl/6J male mice [2]) | ED50 value (±95% CL), 50% attenuation of the DOI-elicited response (C57Bl/6J male mice [2]) | 5HT2B Function (activation of PLC/IP formation) (5HT2B receptors [3]) | Distance travelled (mean ± s.e.m.) (C57Bl/6J male mice [4]; [11]) [cm] | Distance travelled (mean ± s.e.m.) (C57Bl/6J male mice [4]; [12]) [cm] | Distance travelled (mean ± s.e.m.) (C57Bl/6J male mice [4]; [13]) [cm] | Distance travelled (mean ± s.e.m.) (C57Bl/6J male mice [4]; [14]) [cm] | Distance travelled (mean ± s.e.m.) (C57Bl/6J male mice [4]; [15]) [cm] | Distance travelled (mean ± s.e.m.) (C57Bl/6J male mice [4]; [16]) [cm] | Ki [5] [nM] | Ki (5HT2A receptors [6]) [nM] | Eating (pellets consumed) as % of baseline levels (C57Bl/6J male mice [7]) [%] | ED50 value (±95% CL), 50% attenuation of consumption (C57Bl/6J male mice [7]) | Ki (5HT2C receptors [8]) [nM] | Ki (5HT2B receptors [9]) [nM] | Function at the 5HT2C receptor (efficacy compared to 5HT) (5HT2C receptors [10]) | EC50 (5HT2C receptors [10]) [nM] | other results |
| --- | --- | --- | --- | --- | --- | --- | --- | --- | --- | --- | --- | --- | --- | --- | --- | --- | --- | --- | --- | --- | --- |
| CN(C)[C@@H]1Cc2ccccc2[C@@H](c2ccccc2)C1 (relative stereo) [(−)-trans-PAT, (−)-(2S, 4R)-trans-4-phenyl-N,N-dimethyl-2-aminotetralin, reference compound] | high affinity |  |  |  |  |  |  |  |  |  |  |  |  |  |  |  |  |  |  |  |  |
| CN(C)[C@@H]1Cc2ccccc2[C@@H](c2ccc(Cl)cc2)C1 (stereo in doubt) [(−)-p-Cl-PAT, (−)-(2S, 4R)-trans-4-(4′-chlorophenyl)-N,N-dimethyl-2-aminotetralin] |  | No Activation ^1 | 13 | 18.25 | 20.1 (14.0–28.8) mg/kg | No Activation ^1 | 3386 ± 150 | 3064 ± 309 | 3097 ± 937 | 1889 ± 191 | 1994 ± 165 | 1944 ± 654 | > 500 | 240 ± 32 | 36.4 | 21.3 (18.5–24.4) mg/kg | 130 ± 16 | 300 ± 30 | partial agonists | 1650 ± 149 |  |
| CN(C)[C@H]1Cc2ccccc2[C@H](c2ccc(Cl)cc2)C1 (stereo in doubt) [(±) p-Cl-PAT, racemic trans-4-(4′-chlorophenyl)-N,N-dimethyl-2-aminotetralin] | high affinity |  |  | 13.25 |  |  |  |  |  |  |  | 1662 ± 468 |  |  |  |  |  |  |  |  |  |
| COc1cc(CC(C)N)c(OC)cc1I.Cl (single isomer, unassigned; (-)) [(−)-DOI, (−)-2,5-dimethoxy-4-iodoamphetamine hydrochloride, reference compound] |  |  |  |  |  |  |  |  |  |  |  |  |  |  |  |  |  |  |  |  | Number of head-twitches (C57Bl/6J male mice [2]; 0.1 mg/kg (−)-DOI preceded by a saline injection): 6; Number of head-twitches (C57Bl/6J male mice [2]; 0.3 mg/kg (−)-DOI preceded by a saline injection): 22; Number of head-twitches (C57Bl/6J male mice [2]; 1.0 mg/kg (−)-DOI preceded by a saline injection): 45; Number of HTRs (C57Bl/6J male mice [2]; (−)-DOI 1.0 mg/kg following oral saline administration): 37.5; Distance travelled (mean ± s.e.m.) (C57Bl/6J male mice [4]; saline pretreatment, (−)-DOI 0.1 mg/kg): 2829 ± 481 cm; Distance travelled (mean ± s.e.m.) (C57Bl/6J male mice [4]; saline pretreatment, (−)-DOI 0.3 mg/kg): 2804 ± 353 cm; Distance travelled (mean ± s.e.m.) (C57Bl/6J male mice [4]; saline pretreatment, (−)-DOI 1.0 mg/kg): 3626 ± 392 cm |
| CN(C)[C@H]1Cc2ccccc2[C@H](c2ccc(Cl)cc2)C1 (stereo in doubt) [(+)-p-Cl-PAT, (+)-(2R, 4S)-trans-4-(4′-chlorophenyl)-N,N-dimethyl-2-aminotetralin] |  | No Activation | 3.3 | 8.5 | 8.2 (5.4–12.4) mg/kg | No Activation ^1 | 3523 ± 518 | 2557 ± 99 | 2142 ± 124 | 1329 ± 434 | 870 ± 502 | 1586 ± 398 | > 500 | 42 ± 6 | 15.9 | 14.8 (11.8–18.7) mg/kg | 45 ± 7 | 80 ± 10 | partial agonists | 140 ± 20 | pA2 (competitive antagonism of 5HT activation of 5HT2A-mediated [3H]-IP formation) (5HT2A receptors [1]; Schild analysis versus 5HT): 6.21 ± 0.55; Distance travelled (mean ± s.e.m.) (C57Bl/6J male mice [4]; 3 mg/kg i.p. with saline (no DOI)): 2216 ± 98 cm; Potency at 5HT2C relative to (−)-p-Cl-PAT (5HT2C receptors [10]; ratio of EC50 values): about 12 times |
